Shown are actives, neighbours in structure and some others; about 0.85% of the full set was active somewhere.
CRFR2-BP ag – CRF-BP/CRF-R2 complex agonism; HEK293 CRF-R2/CRF-BP, calcium dye fluorescence (FLIPR); percent of saturating CRF peptide response; activation, % at 13.2 µM; 350,000 tested, 0.46% active;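 active = activation of at least 50%, plus an integration ratio under a set limit after plate pattern correction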;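 note: plate controls were neutral control wells without compound for no effect and CRF at EC100 for full effect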
OXTR ag – human OXTR agonism | P30559 | CHO-OTR cells, Fluo-8 calcium fluorescence; normalized: DMSO 0%, oxytocin 100% | activation, % at 3 µM | 320,000 tested, 0.32% active | AID 2435;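 active = activation above the mean of all tested compounds plus 3 SD, cutoff set per screening run, cut at about 20% in these data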;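 note: peak over basal fluorescence ratio from a 100 s FLIPR kinetic read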
Target sequence (P30559 whole entry, looked up): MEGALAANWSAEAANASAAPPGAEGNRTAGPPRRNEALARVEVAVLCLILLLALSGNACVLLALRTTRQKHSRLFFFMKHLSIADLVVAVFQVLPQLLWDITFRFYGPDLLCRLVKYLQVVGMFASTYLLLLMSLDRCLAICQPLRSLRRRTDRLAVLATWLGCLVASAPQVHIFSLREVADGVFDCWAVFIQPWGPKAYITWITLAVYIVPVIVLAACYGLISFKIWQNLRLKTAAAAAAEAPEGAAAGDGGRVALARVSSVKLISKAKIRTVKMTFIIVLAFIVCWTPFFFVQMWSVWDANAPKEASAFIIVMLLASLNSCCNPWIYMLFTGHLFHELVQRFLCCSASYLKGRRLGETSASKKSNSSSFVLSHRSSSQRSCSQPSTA
zfTRPN1 agonist – zebrafish TRPN1 (NompC) channel agonism | HEK293 zebrafish TRPN1-YFP, Fluo-8 calcium fluorescence; 100% = response to 87 µM carbachol | activation, % at 3 µM | 220,000 tested, 0.18% active;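 active = activation above its plate's cutoff, the mean activation of test wells on that plate plus 3 SD, cut at about 19% in these data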;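 note: 0% = DMSO alone and 100% = 87 µM carbachol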
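Control set: carbachol 87 µM as high control, DMSO as low control; system: HEK293 stable line with zebrafish TRPN1-YFP; read-out: % activation versus carbachol response; detection: intracellular calcium fluorescence with Fluo-8; doses: single test compound dose, 3 µM nominal, 0.3% DMSO; schedule: dye 1 h 37 °C plus 30 min RT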
OXTR potentiate – potentiates the human oxytocin receptor response; AID 2445; 320,000 tested, 0.061% active; P30559; activation, % at 3 µM; CHO-OTR cells, Fluo-8 calcium fluorescence, potentiator mode; 0% = oxytocin EC15, 100% = EC100;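 active = activation above that plate's cutoff, the mean activation of tested compounds plus 3 SD, cut at about 6.6% in these data, passing the limit was not always enough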;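 note: 100% uses oxytocin at 75 nM as the full agonist control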
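Measured by – Fluo-8 calcium dye fluorescence · Test system – human OTR in CHO cells · Dosing – one concentration, 3.0 µM compound · Controls – EC15 oxytocin alone as 0%, 75 nM oxytocin as 100% · Evaluation – normalized max/min fluorescence ratio, % activation · Timing – 6 min pre-incubation, 100 s read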
TRPML3 ag – human mucolipin-3 channel agonism. Q8TDD5. activation, % at 3 µM. AID 1448. HEK293 TRPML3-YFP, Fluo-8 calcium fluorescence; 100% = the carbachol control signal. 220,000 tested, 0.29% active;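 active = activation above its plate's cutoff, the mean activation of the plate's test wells plus 3 SD, cut at about 12% in these data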;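 note: 0% = DMSO only wells and 100% = carbachol wells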
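Material: TRPML3-YFP stable HEK293 cells | Dosing: One concentration, 3 µM nominal, 0.3% DMSO | Timing: 125 s total fluorescence read per well | Technique: Fluo-8 calcium dye fluorescence, ex 470-495, em 515-575 nm | Measure: Percent activation from peak-to-basal fluorescence ratio, scaled between DMSO and carbachol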
V1aR counter – V1a receptor agonism, counter-screen for OXTR agonists | activation, % at 3 µM | AID 2797 | 320,000 tested, 0.25% active | P37288 | CHO-V1R cells, Fluo-8 calcium fluorescence, agonist mode; 0% DMSO, 100% 3 nM vasopressin;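 active = activation above the mean activation of all tested compounds plus 3 SD, per screening run, cut at about 20% in these data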;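 note: signal is peak over basal fluorescence ratio across a 100 second FLIPR read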
Active calls of the source: *; nt = not tested or not shown; ! = a repeat was not active.

SMILES	CRFR2-BP ag	OXTR ag	zfTRPN1 agonist	OXTR potentiate	TRPML3 ag	V1aR counter
CCCc1nnc(NC(=O)Cn2c(=O)oc3ccccc32)s1	2	8	1	-21	1	5
CCn1cnc2cc(NCc3ccc(Br)cc3)ccc21	52*	3	nt	-16	nt	7
O=C(COc1ccccc1)Nc1cc(NC(=O)COc2ccccc2)cc(C(=O)O)c1	0	0	nt	-4	nt	0
C=CCn1c(SC(C)CC)nc(O)cc1=O (configuration not stated)	11	46*	2	-32	3	30*
S=c1[nH]nc(COc2ccc(Cl)cc2)n1Cc1ccco1	-2	2	0	-8	-1	3
Cc1occc1C(=O)NNC(=S)NC(=O)COc1ccc(Cl)cc1Cl	230*	0	nt	3	nt	1
CC1CC(C)CN(C2CCCCC2NS(=O)(=O)c2ccc(Cl)cc2)C1 (configuration not stated)	55*	-3	nt	2	nt	-1
Cc1cccc(-c2nn(-c3ccccc3)cc2C(=O)N(C)CC(=O)Nc2ccc(N3CCOCC3)cc2)c1	1	0	nt	-1	nt	-1
Cc1c(-c2ccc(O)cc2)nc2nc(-c3ccccc3)c(-c3ccccc3)nn12	nt	144*	0	-13	-1	280*
Cc1c(Cl)cccc1NC(=S)NC1CCCC1	-1	-2	nt	-5	nt	1
COc1cc(NC(=O)C2=COCCO2)c(OC)cc1Cl	-3	-2	nt	-4	nt	-1
Cc1cc(C)cc(-n2c(C)cc(/C=C3\C(=N)N4N=C(CC(C)C)SC4=NC3=O)c2C)c1	60*	-1	2	-2	1	0
Cc1cccn2c(=O)c(/C=C3\SC(=S)NC3=O)c(NCCCN3CCOCC3)nc12	40	6	13	-5	8	10
CCCCOc1ccc(-c2nc(/C=N/c3nccs3)c(O)o2)cc1	-1	2	0	6	0	0
C=CCN1C(c2cccc(C(F)(F)F)c2)=CS/C1=C(\C#N)c1nnc(N2CCOCC2)n1-c1ccccc1	58*	nt	nt	nt	nt	nt
Cc1ccccc1C(=O)NNC(=S)NC(=O)c1ccccc1	160*	53*	9	-9	8	40*
CCC/C(C#Cc1cc(OC)cc(OC)c1)=C1/c2ccccc2C(=O)N1c1ccccc1	1	2	nt	-3	nt	0
CN1CCCc2cc3c(C(F)(F)F)cc(=O)oc3nc21	212*	2	1	-9	1	3
CC1(c2ccc(OC(F)F)cc2)NC(=O)N(CC(=O)Nc2ccc3c(c2)OCO3)C1=O (configuration not stated)	122*	39*	30*	-10	26*	45*
O=C(O)c1cc2c(cc1Br)OCCCO2	4	0	19*	-5	0	0
CCOc1ccc(NC(=O)/C(C#N)=C/c2ccc(N3CCCC3)c(C)c2)cc1	119*	8	1	-7	1	6
CCC1=NN(C(=O)c2ccc(Cl)cc2)C(O)(c2ccc(C)cc2)C1 (configuration not stated)	0	nt	nt	nt	nt	nt
CCOC(=O)c1c(NC(=O)C(C)Sc2cccc[n+]2[O-])sc2c1CCN(Cc1ccccc1)C2 (configuration not stated)	51*	-2	2	-1	1	1
CCOc1cc(CNCCc2ccc(S(N)(=O)=O)cc2)ccc1OCc1ccc(Cl)cc1	6	37*	7	-23	6	27*
Cc1c(CC(Cl)(Cl)Cl)c2c(n1O)CC(C)(C)CC2=O	55*	13	1	-12	2	11
SMILES	CRFR2-BP ag	OXTR ag	zfTRPN1 agonist	OXTR potentiate	TRPML3 ag	V1aR counter
Cc1ccc(C)c(OCCC(=O)Nc2ccc(S(=O)(=O)N3CCCC3)cc2)c1	1	2	nt	6	nt	5
CN(C)C=Nc1nonc1-c1ccccc1	-4	0	1	-1	0	0
COc1ccccc1N1CCN(C2CCCCC2NS(=O)(=O)c2ccc(Cl)cc2)CC1 (configuration not stated)	212*	-3	nt	-3	nt	0
CCN1/C(=C\C=C(C(C)=O)C(C)=O)Sc2ccccc21	81*	8	14	-7	7	13
CC(C)N1CCc2c(sc(NC(=O)c3ccc(S(=O)(=O)N4CCc5ccccc54)cc3)c2C(N)=O)C1	107*	9	6	-6	2	8
COc1ccccc1OCC(=O)Nc1ccncc1	2	4	nt	3	nt	2
CCC(C(=O)OCC(=O)N(CCOC)c1c(N)n(Cc2ccccc2)c(=O)[nH]c1=O)c1ccccc1 (configuration not stated)	0	0	nt	-4	nt	0
Cc1ccc(S(=O)(=O)Nc2cc(C(F)(F)F)ccc2N2CCOCC2)cc1	8	-1	2	-13	1	0
CC(C)c1nnc(NC(=O)CCC(=O)NC2CC2)s1	-1	2	nt	2	nt	1
Cc1ccc(N2C(=O)c3cccc4c(N)ccc(c34)C2=O)c2cccnc12	201*	133*	182*	-34	28*	139*
COc1ccc(C(=O)NC(=S)NNC(=O)c2ccncc2)cc1Br	4	3	nt	1	nt	4
Cc1nnc(NC(=O)C2c3ccccc3Oc3ccccc32)s1	-2	4	0	-1	0	2
CC(C)(C)c1ccc(N/N=C(\C#N)S(=O)(=O)C(C)(C)C)cc1	28	5	16	-11	8	7
Cc1ccc(NC(=O)CN(C)C(=O)Cn2ccsc2=N)cc1	-2	0	1	0	1	1
CC(CCC(C)C(C)(C)C)[C@@H]1CC[C@H]2C3C[C@H](OS(O)(=S)=S)[C@H]4C[C@H](OS(O)(=S)=S)[C@@H](OS(O)(=S)=S)C[C@]4(C)[C@H]3CC[C@]12C (some centres not stated) (tested in a mixture with another compound)	55*	58*	nt	-13	nt	71*!
COC(=O)c1cc2c(=O)c3ccccc3oc2nc1/C=C/N(C)C	198*	nt	nt	nt	nt	nt
COc1ccc2c(c1OC)C(=O)N1C2SC[C@H]1C(=O)NC1CCCC1 (some centres not stated)	1	0	nt	-8	nt	0
O=C(Nc1ccc(C(=O)NCCCN2CCN(c3ccc(F)cc3)CC2)cc1)C1=CSCCO1	62*	29*	nt	-15	nt	26*
COc1cc(/C=C2/SC(=S)N(CC3CCCO3)C2=O)ccc1O (configuration not stated)	151*	48*	37*	-16	34*	32*
O=C(O)c1ccccc1C(=O)Nc1ccc(Oc2ccc3ccccc3c2)cc1	-2	0	1	-16	1	1
O=C(N/N=C/c1ccccc1Br)c1cccc(S(=O)(=O)N2CCOCC2)c1	-1	-1	nt	1	nt	0
COC(=O)C1=C(C)N(Cc2ccccc2)C(=NCC(C)C)N[C@H]1c1cccc(C(F)(F)F)c1	7	14	nt	-10	nt	3
